# Assay results reported in paper PMC7658953 (ACS Omega, 2020).
# Values joined by “and” are separate entries in the source; they are usually repeats but may differ in a detail not shown here. Identical values can stand only once.
# What was measured:
# MSSA ATCC 29213 [1] = assay: Killing of stationary phase cells in PBS, colony count; type: cell-based, Staphylococcus aureus; conditions: 2 h, 10^5 CFU/mL stationary phase cells
# In short: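 Stationary-phase cells washed once and resuspended in 10 mM PBS (150 mM NaCl, pH 7.4). Adjusted to about 10^8 CFU/mL (OD600 0.5), then diluted 10-fold serially to 10^5 CFU/mL. Exposed to test compound for 2 h at 37 °C, 180 rpm; aliquots diluted, plated and counted after overnight incubation at 37 °C. Bactericidal defined as >3 log reduction versus untreated control.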
# MRSA ATCC 33591 [2] = assay: MIC, broth microdilution; type: cell-based, Staphylococcus aureus
# In short: (§1)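 Broth microdilution: mid-log cells washed, suspended in cation-adjusted MHB or TSB (0.25% glucose, 0.5% NaCl), and adjusted to 10^8 CFU/mL (OD600 0.5). Added to 2-fold serial dilutions of test compound in 0.2% BSA/0.01% acetic acid, final about 2–5 × 10^5 CFU/mL in polypropylene wells. Incubated 16–18 h at 37 °C, 180 rpm; A600 read. MIC = lowest concentration fully inhibiting growth. Duplicates on at least two days.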
# MSSA ATCC 29213 [3] = assay: MIC, broth microdilution; type: cell-based, Staphylococcus aureus
# In short: as §1
# MRSA ATCC 33591 [4] = assay: In vitro resistance development, serial passage study; type: cell-based, Staphylococcus aureus; conditions: cation-adjusted MHB, ratio of MIC after passage to MIC before first passage
# [5] = test system: MSSA ATCC 29213 and MRSA ATCC 33591; assay: Killing kinetics of stationary phase cells in TSB medium, both strains pooled; type: cell-based, Staphylococcus aureus; conditions: 10 × MIC, 10^7 CFU/mL
# In short: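 Adjusted to 10^7 CFU/mL (OD600 0.05) in the same medium and incubated at 37 °C with test compound at 30, 40 or 50 μM; vancomycin included as comparator. Aliquots taken at 15 and 30 min, 1, 2, 3 and 24 h, serially diluted and drop-plated; colonies counted after 16–18 h. Three independent runs.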
# S. aureus biofilm = assay: Inhibition of biofilm formation, both strains pooled; type: cell-based, Staphylococcus aureus; conditions: identical conditions, 24 h, TSB, MSSA and MRSA
# In short: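 Overnight S. aureus diluted to 10^5 CFU/mL in TSB (0.25% glucose, 0.5% NaCl). Biofilms grown 24 h at 37 °C in polystyrene wells with 20 μM test compound. Biomass by crystal violet after two PBS washes, read at 570 nm. Metabolic activity by resazurin: plate sonicated 5 min at 40 kHz, 30 min dark at room temperature, ex 550/em 590 nm. Viable cells by scraping into PBS, sonicating, plating and counting after 16–18 h at 37 °C.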
# [6] = test system: murine red blood cells (RBCs); assay: Hemolytic activity; type: cell-based; conditions: 1 h
# In short: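 Fresh murine RBCs washed twice in 35 mM PBS (150 mM NaCl, pH 7.4) and suspended at 4% (v/v). Mixed 1:1 with 2-fold serial dilutions of test compound in PBS and held 1 h at 37 °C. After centrifugation, supernatant diluted in PBS and hemoglobin read at 414 nm. Lysis % scaled between PBS and 0.1% Triton X-100 (100%). Duplicate wells, two days.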
# S. aureus cells = assay: MIC of palmitic acid, preliminary studies; type: cell-based; conditions: Staphylococcus aureus
# [7] = test system: stationary phase S. aureus cells; assay: SEM and TEM of stationary phase cells; type: cell-based, Staphylococcus aureus; conditions: 20 μg/mL, positive control
# [8] = test system: 3T3 murine fibroblast cells; assay: Cytotoxicity, MTT assay; type: cell-based; conditions: 2% Triton X-100, positive control
# In short: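 3T3 murine fibroblasts seeded at 0.2 × 10^5 cells/well in DMEM with 10% FBS for 24 h to about 75% confluence. Exposed to 20 or 50 μM test compound in serum-free DMEM for 2 h at 37 °C, 5% CO2. Washed, then 0.1 mg/mL MTT for 2 h in the dark; formazan dissolved in DMSO and read at 570 nm. Survival % = OD570 sample/untreated × 100. Two independent runs in duplicate.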
# [9] = Staphylococcus aureus, ATCC33591|MRSA
# [10] = tryptic soy broth (0.25% glucose, 0.5% NaCl)
# [11] = Staphylococcus aureus, ATCC29213|MSSA
compound,measurement,setting,value
Ac-H^6-F^7-R^8-W^9-G^10-K^11-P^12-V^13-NH2 [α-MSH(6-13)],log reduction in viable cell count,MSSA ATCC 29213 [1]; 20 μM,~2 log
same,log reduction in viable cell count,MSSA ATCC 29213 [1]; 50 μM,~2 log
CN[C@H](CC(C)C)C(=O)N[C@H]1C(=O)N[C@@H](CC(N)=O)C(=O)N[C@H]2C(=O)N[C@H]3C(=O)N[C@H](C(=O)N[C@H](C(=O)O)c4cc(O)cc(O)c4-c4cc3ccc4O)[C@H](O)c3ccc(c(Cl)c3)Oc3cc2cc(c3O[C@@H]2O[C@H](CO)[C@@H](O)[C@H](O)[C@H]2O[C@H]2C[C@](C)(N)[C@H](O)[C@H](C)O2)Oc2ccc(cc2Cl)[C@H]1O [vancomycin],MIC,MRSA ATCC 33591 [2]; [9],0.48 to 0.96 µM
same,MIC,MRSA ATCC 33591 [2]; [10],0.48−0.96 μM
same,MIC,MSSA ATCC 29213 [3]; [11],0.48 µM
same,MIC,MSSA ATCC 29213 [3]; [10],0.48 µM
same,increase in MIC after 18 serial passages at sub-MIC concentrations,MRSA ATCC 33591 [4],8 fold
same,log reduction in the cell count,"[5]; 24 h, range over MSSA and MRSA",3.4–4.4 log
same,cell viability,[5]; up to 3 h,did not affect the cell viability
same,log reduction in the viable cell count of the biofilm,S. aureus biofilm,≥ 4.8 log
same,reduction of biofilm biomass (crystal violet),S. aureus biofilm,≥ 98.32 ± 0.95%
same,reduction of metabolic activity in the biofilm (resazurin),S. aureus biofilm,100%
CC[C@H](C)[C@H](NC(=O)CN)C(=O)NCC(=O)N[C@@H](C)C(=O)N[C@H](C(=O)N[C@@H](CC(C)C)C(=O)N[C@@H](CCCCN)C(=O)N[C@H](C(=O)N[C@@H](CC(C)C)C(=O)N[C@H](C(=O)N[C@H](C(=O)NCC(=O)N[C@@H](CC(C)C)C(=O)N1CCC[C@H]1C(=O)N[C@@H](C)C(=O)N[C@@H](CC(C)C)C(=O)N[C@H](C(=O)N[C@@H](CO)C(=O)N[C@@H](Cc1c[nH]c2ccccc12)C(=O)N[C@H](C(=O)N[C@@H](CCCCN)C(=O)N[C@@H](CCCNC(=N)N)C(=O)N[C@@H](CCCCN)C(=O)N[C@@H](CCCNC(=N)N)C(=O)N[C@@H](CCC(N)=O)C(=O)N[C@@H](CCC(N)=O)C(N)=O)[C@@H](C)CC)[C@@H](C)CC)[C@@H](C)O)[C@@H](C)O)C(C)C)C(C)C [melittin],HC50 (concentration that causes lysis of 50% of the RBCs),[6],≤ 3.9 µM
O=C(O)c1cn(C2CC2)c2cc(N3CCNCC3)c(F)cc2c1=O [ciprofloxacin],increase in MIC after 18 serial passages at sub-MIC concentrations,MRSA ATCC 33591 [4],66 fold
Cc1onc(-c2ccccc2)c1C(=O)N[C@@H]1C(=O)N2[C@@H]1SC(C)(C)[C@@H]2C(=O)O [oxacillin],MIC,MRSA ATCC 33591 [2]; [9],134 µM to 268 µM and 56.8 µg/mL to 114 µg/mL
same,MIC,MRSA ATCC 33591 [2]; [10],134.1–268.3 μM and 56.8–113.6 μg/mL
same,MIC,MSSA ATCC 29213 [3]; [11],< 0.8 µM and < 0.35 µg/mL
same,MIC,MSSA ATCC 29213 [3]; [10],< 0.8 μM and < 0.35 μg/mL
CCCCCCCCCCCCCCCC(=O)O [palmitic acid],MIC,S. aureus cells,> 50 µM
gramicidin D,bacterial morphology and surface integrity in SEM and TEM,[7],"presence of cell debris, dents on the surface, and loss in shape of the cells"
Ac-K^11-P^12-V^13-NH2 [α-MSH(11-13)],log reduction in viable cell count,MSSA ATCC 29213 [1]; 150 μM,0.7 log
Triton X-100,reduction in survival of the cells relative to untreated growth control,[8],52.8%
